# Test results: ChEMBL document CHEMBL2010740, “Synthesis and evaluation of 2-amido-3-carboxamide thiophene CB₂ receptor agonists for pain management” (Bioorg Med Chem Lett, 2012)
# How the values were obtained:
# [1] = target: T1, Cannabinoid receptor 2 (Homo sapiens, UniProt P34972); test: Displacement of [3H]CP-55940 from human recombinant CB2 receptor expressed in HEK293 cells after 90 mins; assay type: cell-based
# Method in brief: (§1)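 Competitive binding: [³H]CP-55,940 displaced from membranes of HEK 293 cells stably transfected with human or rat CB₂, or CHO cells stably transfected with human or rat CB₁. Reported as pKi. Determinations >2 (duplicate of duplicate).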
# [2] = target: T2, Cannabinoid receptor 2 (Rattus norvegicus, UniProt Q9QZN9); test: Displacement of [3H]CP-55940 from rat recombinant CB2 receptor expressed in HEK293 cells after 90 mins; assay type: cell-based; method in brief: as §1
# T2 sequence (Q9QZN9 whole entry): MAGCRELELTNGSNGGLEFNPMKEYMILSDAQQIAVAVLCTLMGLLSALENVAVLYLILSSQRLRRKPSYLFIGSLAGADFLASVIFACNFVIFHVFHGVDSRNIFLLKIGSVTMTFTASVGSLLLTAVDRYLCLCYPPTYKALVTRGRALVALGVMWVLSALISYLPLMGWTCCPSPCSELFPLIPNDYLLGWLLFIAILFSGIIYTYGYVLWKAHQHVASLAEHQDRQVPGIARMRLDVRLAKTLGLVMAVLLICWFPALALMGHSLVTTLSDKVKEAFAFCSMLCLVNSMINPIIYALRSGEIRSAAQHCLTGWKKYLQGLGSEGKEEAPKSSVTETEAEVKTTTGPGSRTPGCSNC
# [3] = target: T3, Cannabinoid receptor 1 (Homo sapiens, UniProt P21554); test: Displacement of [3H]CP-55940 from human recombinant CB1 receptor expressed in CHO cells after 90 mins; assay type: cell-based; method in brief: as §1
# [4] = target: T4, Cannabinoid receptor 1 (Rattus norvegicus, UniProt P20272); test: Displacement of [3H]CP-55940 from rat recombinant CB1 receptor expressed in CHO cells after 90 mins; assay type: cell-based; method in brief: as §1
# [5] = target: T1, Cannabinoid receptor 2; test: Agonist activity at human recombinant CB2 receptor expressed in HEK293 cells co-expressing chimeric Gaq/o protein by FLIPR assay; assay type: functional, cell-based
# Method in brief: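 FLIPR functional assay in HEK 293 cells stably co-expressing chimeric Gαq/o protein and the CB receptor. Net peak evoked response was compared with the peak response to CP-55,940.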
# [6] = target: T1, Cannabinoid receptor 2; test: Agonist activity at human recombinant CB2 receptor expressed in HEK293 cells assessed as inhibition of forskolin-induced cAMP production after 20 mins by ELISA; assay type: functional, cell-based
# Method in brief: (§2)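 cAMP assay in HEK 293 cells stably expressing the relevant CB receptor, with a fixed concentration of forskolin. cAMP was quantified by ELISA. Activation is given as percent of the CP-55,940 control response.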
# [7] = target: T2, Cannabinoid receptor 2; test: Agonist activity at rat recombinant CB2 receptor expressed in HEK293 cells assessed as inhibition of forskolin-induced cAMP production after 20 mins by ELISA; assay type: functional, cell-based; method in brief: as §2
# [8] = target: T5, Cannabinoid receptor 2 (Rattus norvegicus) (UniProt Q9QZN9); test: Agonist activity at rat recombinant CB2 receptor expressed in HEK293 cells assessed as inhibition of forskolin-induced cAMP production after 20 mins by ELISA relative to CP55940; assay type: functional, cell-based; method in brief: as §2
# T5 sequence (whole entry): T2 sequence (Q9QZN9 whole entry)
# [9] = target: T3, Cannabinoid receptor 1; test: Agonist activity at human recombinant CB1 receptor expressed in HEK293 cells assessed as inhibition of forskolin-induced cAMP production after 20 mins by ELISA; assay type: functional, cell-based; method in brief: as §2
# [10] = target: T4, Cannabinoid receptor 1; test: Agonist activity at rat recombinant CB1 receptor expressed in HEK293 cells assessed as inhibition of forskolin-induced cAMP production after 20 mins by ELISA; assay type: functional, cell-based; method in brief: as §2
# T1 sequence (P34972 whole entry): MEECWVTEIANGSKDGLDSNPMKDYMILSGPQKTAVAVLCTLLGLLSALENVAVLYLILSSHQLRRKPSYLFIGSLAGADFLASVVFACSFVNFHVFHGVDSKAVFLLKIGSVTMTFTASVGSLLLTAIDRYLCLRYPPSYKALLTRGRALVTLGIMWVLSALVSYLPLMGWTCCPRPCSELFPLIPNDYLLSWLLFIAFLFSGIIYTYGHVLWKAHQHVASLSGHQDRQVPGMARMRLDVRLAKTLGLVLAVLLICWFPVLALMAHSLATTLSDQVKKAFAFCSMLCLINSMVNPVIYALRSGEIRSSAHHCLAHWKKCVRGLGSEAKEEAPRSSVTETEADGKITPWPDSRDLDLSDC
# T3 sequence (P21554 whole entry): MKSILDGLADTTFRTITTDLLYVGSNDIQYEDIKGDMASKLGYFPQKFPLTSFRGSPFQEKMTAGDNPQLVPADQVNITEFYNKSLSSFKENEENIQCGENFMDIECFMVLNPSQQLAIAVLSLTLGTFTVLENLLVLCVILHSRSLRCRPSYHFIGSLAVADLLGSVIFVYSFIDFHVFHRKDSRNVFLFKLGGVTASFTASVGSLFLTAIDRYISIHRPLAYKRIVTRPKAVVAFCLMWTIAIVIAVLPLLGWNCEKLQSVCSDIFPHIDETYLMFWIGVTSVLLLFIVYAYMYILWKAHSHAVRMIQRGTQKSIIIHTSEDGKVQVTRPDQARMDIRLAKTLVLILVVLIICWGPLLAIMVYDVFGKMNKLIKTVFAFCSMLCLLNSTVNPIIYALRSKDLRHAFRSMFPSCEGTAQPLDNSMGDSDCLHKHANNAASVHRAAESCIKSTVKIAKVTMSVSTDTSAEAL
# T4 sequence (P20272 whole entry): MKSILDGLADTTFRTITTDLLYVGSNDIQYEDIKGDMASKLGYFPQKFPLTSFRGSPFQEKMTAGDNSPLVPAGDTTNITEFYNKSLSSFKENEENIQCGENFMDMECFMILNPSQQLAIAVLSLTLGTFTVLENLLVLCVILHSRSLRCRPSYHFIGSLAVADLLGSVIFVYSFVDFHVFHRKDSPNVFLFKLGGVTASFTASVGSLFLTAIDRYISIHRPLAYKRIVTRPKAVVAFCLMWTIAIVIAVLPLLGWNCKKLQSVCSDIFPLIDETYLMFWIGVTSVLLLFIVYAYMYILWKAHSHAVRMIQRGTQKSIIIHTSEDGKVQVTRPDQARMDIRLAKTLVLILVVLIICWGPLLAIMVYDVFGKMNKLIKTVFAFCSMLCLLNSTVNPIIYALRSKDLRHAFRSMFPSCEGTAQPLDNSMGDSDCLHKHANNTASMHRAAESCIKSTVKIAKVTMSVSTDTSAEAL
smiles,measurement,setting,value
O=C(c1c(NC(=O)C23CC4CC(CC2C4)C3)sc2c1CCOC2)N1CC(F)(F)C1,Ki,[1],5.62 nM
same,Ki,[2],46.8 nM
same,Ki,[3],3390 nM
same,Ki,[4],66.1 nM
same,IC50,[5],5.62 nM
same,IC50,[6],0.2 nM
same,IC50,[7],9.55 nM
same,Imax,[8],53%
same,IC50,[9],550 nM
same,IC50,[10],229 nM
